Reference: ChEMBL document CHEMBL1157693, “Microwave assisted synthesis and antimicrobial activity of 2-quinoxalinone-3-hydrazone derivatives” (2010)
Values after ≈ are worked out from the molar mass of the structure shown. Active and inactive are the calls of the source. The calls are words filed in the database; no cut-off is given here.

Columns and labels:
Format in all cases: functional
Shigella dysenteriae [1] = experiment: Antibacterial activity against Shigella dysenteriae after 72 hrs
In short: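 MIC by agar dilution: compound-containing nutrient agar was set and surface-dried, then streaked with overnight broth culture of the clinical isolate. Incubated at 37 °C for up to 72 h and scored for presence or absence of growth. Streptomycin was the reference.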

[2] = system: Geobacillus stearothermophilus; experiment: Antibacterial activity against Bacillus stearothermophilus NCIB 8222 after 72 hrs; settings: NCIB 8222, 72 h
In short: (§1)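 MIC by the Russell and Furr method, run on selected Gram-positive and Gram-negative strains. Once the agar had set and its surface had dried, nutrient agar plates were streaked with overnight broth cultures. They were incubated at 37 °C for up to 72 h and scored for presence or absence of growth.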

Klebsiella pneumoniae [3] = experiment: Antibacterial activity against Klebsiella pneumoniae NCIB 418 after 24 hrs by agar well diffusion method; on IZ: test concentration or dose not given here
In short: (§2)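 Agar well diffusion. Clinical isolates were first checked for viability, then grown in nutrient broth for 8 h at 37 °C. About 0.2 ml of broth culture was mixed into 18 ml molten diagnostic sensitivity test agar cooled to 45 °C and poured into plates. Compounds in DMSO went into bored wells, with streptomycin as reference. Plates stood 1 h for diffusion, then were incubated upright at 37 °C for 24 h. Clear inhibition zones were read in mm.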

Pseudomonas fluorescens = experiment: Antibacterial activity against Pseudomonas fluorescens NCIB 3756 after 24 hrs by agar well diffusion method; in short: as §2; on IZ: test concentration or dose not given here
Shigella dysenteriae [4] = experiment: Antibacterial activity against Shigella dysenteriae after 24 hrs by agar well diffusion method
Staphylococcus aureus [5] = experiment: Antibacterial activity against Staphylococcus aureus NCIB 8588 after 72 hrs; settings: NCIB 8588, 72 h; in short: as §1
Bacillus anthracis [6] = experiment: Antibacterial activity against Bacillus anthracis after 24 hrs by agar well diffusion method
Bacillus subtilis [7] = experiment: Antibacterial activity against Bacillus subtilis NCIB 3610 after 72 hrs; settings: NCIB 3610, 72 h; in short: as §1
Bacillus cereus [8] = experiment: Antibacterial activity against Bacillus cereus NCIB 6349 after 72 hrs; in short: as §1
Bacillus anthracis [9] = experiment: Antibacterial activity against Bacillus anthracis after 72 hrs
Klebsiella pneumoniae [10] = experiment: Antibacterial activity against Klebsiella pneumoniae NCIB 418 after 72 hrs; settings: NCIB 418, 72 h; in short: as §1
Pseudomonas aeruginosa = experiment: Antibacterial activity against Pseudomonas aeruginosa NCIB 950 after 24 hrs by agar well diffusion method; in short: as §2; on IZ: test concentration or dose not given here
Bacillus cereus [11] = experiment: Antibacterial activity against Bacillus cereus NCIB 6349 after 24 hrs by agar well diffusion method; in short: as §2; on IZ: test concentration or dose not given here
Staphylococcus aureus [12] = experiment: Antibacterial activity against Staphylococcus aureus NCIB 8588 after 24 hrs by agar well diffusion method; in short: as §2; on IZ: test concentration or dose not given here
Bacillus subtilis [13] = experiment: Antibacterial activity against Bacillus subtilis NCIB 3610 after 24 hrs by agar well diffusion method; in short: as §2; on IZ: test concentration or dose not given here
Escherichia coli [14] = experiment: Antibacterial activity against Escherichia coli NCIB 86 after 24 hrs by agar well diffusion method; in short: as §2; on IZ: test concentration or dose not given here
Escherichia coli [15] = experiment: Antibacterial activity against Escherichia coli NCIB 86 after 72 hrs; settings: NCIB 86, 72 h; in short: as §1
Candida albicans = experiment: Antifungal activity against Candida albicans after 3 days by agar well diffusion method
[16] = system: Geobacillus stearothermophilus; experiment: Antibacterial activity against Bacillus stearothermophilus NCIB 8222 after 24 hrs by agar well diffusion method; in short: as §2; on IZ: test concentration or dose not given here

Row | Molecule | MIC (Shigella dysenteriae [1]) | MIC [2] | inhibition zone (IZ) (Klebsiella pneumoniae [3]) | inhibition zone (IZ) (Pseudomonas fluorescens) | inhibition zone (IZ) (Shigella dysenteriae [4]) | MIC (Staphylococcus aureus [5]) | inhibition zone (IZ) (Bacillus anthracis [6]) | MIC (Bacillus subtilis [7]) | MIC (Bacillus cereus [8]; NCIB 6349, 72 h) | MIC (Bacillus anthracis [9]) | MIC (Klebsiella pneumoniae [10]) | inhibition zone (IZ) (Pseudomonas aeruginosa) | inhibition zone (IZ) (Bacillus cereus [11]) | inhibition zone (IZ) (Staphylococcus aureus [12]) | inhibition zone (IZ) (Bacillus subtilis [13]) | inhibition zone (IZ) (Escherichia coli [14]) | MIC (Escherichia coli [15]) | inhibition zone (IZ) (Candida albicans) | inhibition zone (IZ) [16] | MIC (Bacillus cereus [8])
1 | CC/C(C)=N\Nc1nc2ccccc2[nH]c1=O | inactive | 31.3 µg/mL (≈ 136 µM) | 19 mm | 0 mm | 0 mm | 15.6 µg/mL (≈ 67.7 µM) | 12 mm | 31.3 µg/mL (≈ 136 µM) | 7.8 µg/mL (≈ 33.9 µM) | 62.5 µg/mL (≈ 271 µM) | 62.5 µg/mL (≈ 271 µM) | 0 mm | 25 mm | 19 mm | 16 mm | 21 mm | 31.3 µg/mL (≈ 136 µM) | 22 mm | 17 mm | 
2 | CC(C)=NNc1nc2ccccc2[nH]c1=O | 31.3 µg/mL (≈ 145 µM) | 7.8 µg/mL (≈ 36.1 µM) | 12 mm | 0 mm | 13 mm | 62.5 µg/mL (≈ 289 µM) | 14 mm | 7.8 µg/mL (≈ 36.1 µM) | 15.6 µg/mL (≈ 72.1 µM) | 62.5 µg/mL (≈ 289 µM) | 15.6 µg/mL (≈ 72.1 µM) | 0 mm | 24 mm | 12 mm | 30 mm | 30 mm | 7.8 µg/mL (≈ 36.1 µM) | 31 mm | 30 mm | 
3 | O=c1[nH]c2ccccc2nc1N/N=C1\CCCCC1Cl (stereo not drawn) | inactive | 31.3 µg/mL (≈ 108 µM) | 13 mm | 9 mm | 0 mm | 62.5 µg/mL (≈ 215 µM) | 14 mm | 15.6 µg/mL (≈ 53.7 µM) | 31.3 µg/mL (≈ 108 µM) | 31.3 µg/mL (≈ 108 µM) | 31.3 µg/mL (≈ 108 µM) | 0 mm | 12 mm | 12 mm | 16 mm | 12 mm | 62.5 µg/mL (≈ 215 µM) | 15 mm | 14 mm | 
4 | O=C1Nc2ccc(Br)cc2/C1=N/Nc1nc2ccccc2[nH]c1=O | 125 µg/mL (≈ 325 µM) | 15.6 µg/mL (≈ 40.6 µM) | 15 mm | 11 mm | 11 mm | 15.6 µg/mL (≈ 40.6 µM) | 8 mm | 62.5 µg/mL (≈ 163 µM) | 62.5 µg/mL (≈ 163 µM) | 125 µg/mL (≈ 325 µM) | 31.3 µg/mL (≈ 81.5 µM) | 0 mm | 15 mm | 20 mm | 13 mm | 13 mm | 62.5 µg/mL (≈ 163 µM) | 15 mm | 22 mm | 
5 | O=C1Nc2ccccc2/C1=N/Nc1nc2ccccc2[nH]c1=O | 15.6 µg/mL (≈ 51.1 µM) | 62.5 µg/mL (≈ 205 µM) | 12 mm | 0 mm | 0 mm | 31.3 µg/mL (≈ 103 µM) | 11 mm | 62.5 µg/mL (≈ 205 µM) |  | 125 µg/mL (≈ 409 µM) | 62.5 µg/mL (≈ 205 µM) | 17 mm | 0 mm | 19 mm | 14 mm | 10 mm | 125 µg/mL (≈ 409 µM) | 20 mm | 13 mm | inactive
6 | O=c1[nH]c2ccccc2nc1N/N=C1\CCCCC1Br (stereo not drawn) | 15.6 µg/mL (≈ 46.5 µM) | 31.3 µg/mL (≈ 93.4 µM) | 12 mm | 0 mm | 15 mm | 31.3 µg/mL (≈ 93.4 µM) | 19 mm | 7.8 µg/mL (≈ 23.3 µM) | 7.8 µg/mL (≈ 23.3 µM) | 15.6 µg/mL (≈ 46.5 µM) | 31.3 µg/mL (≈ 93.4 µM) | 0 mm | 28 mm | 13 mm | 20 mm | 13 mm | 31.3 µg/mL (≈ 93.4 µM) | 19 mm | 13 mm | 
7 | CCC(CC)=NNc1nc2ccccc2[nH]c1=O | inactive | 7.8 µg/mL (≈ 31.9 µM) | 15 mm | 0 mm | 0 mm | 62.5 µg/mL (≈ 256 µM) | 0 mm | 31.3 µg/mL (≈ 128 µM) | 7.8 µg/mL (≈ 31.9 µM) | inactive | 31.3 µg/mL (≈ 128 µM) | 0 mm | 28 mm | 10 mm | 20 mm | 15 mm | 31.3 µg/mL (≈ 128 µM) | 18 mm | 25 mm | 
8 | NNc1nc2ccccc2[nH]c1=O | 125 µg/mL (≈ 710 µM) | 15.6 µg/mL (≈ 88.5 µM) | 10 mm | 0 mm | 22 mm | 125 µg/mL (≈ 710 µM) | 24 mm | 15.6 µg/mL (≈ 88.5 µM) | 15.6 µg/mL (≈ 88.5 µM) | 15.6 µg/mL (≈ 88.5 µM) | 125 µg/mL (≈ 710 µM) | 15 mm | 28 mm | 24 mm | 20 mm | 25 mm | 15.6 µg/mL (≈ 88.5 µM) | 18 mm | 15 mm | 
9 | O=c1[nH]c2ccccc2nc1NN=C1CCCCC1 | 125 µg/mL (≈ 488 µM) | 31.3 µg/mL (≈ 122 µM) | 17 mm | 12 mm | 10 mm | 15.6 µg/mL (≈ 60.9 µM) | 0 mm | 31.3 µg/mL (≈ 122 µM) | 15.6 µg/mL (≈ 60.9 µM) | inactive | 15.6 µg/mL (≈ 60.9 µM) | 0 mm | 25 mm | 19 mm | 16 mm | 11 mm | 62.5 µg/mL (≈ 244 µM) | 21 mm | 15 mm | 
10 | O=c1[nH]c2ccccc2nc1NN=C1c2ccccc2Cc2ccccc21 | inactive | 15.6 µg/mL (≈ 44.3 µM) | 21 mm | 0 mm | 0 mm | 15.6 µg/mL (≈ 44.3 µM) | 14 mm | 31.3 µg/mL (≈ 88.8 µM) | 7.8 µg/mL (≈ 22.1 µM) | 31.3 µg/mL (≈ 88.8 µM) | 7.8 µg/mL (≈ 22.1 µM) | 15 mm | 25 mm | 14 mm | 12 mm | 20 mm | 15.6 µg/mL (≈ 44.3 µM) | 9 mm | 18 mm | 
11 | CC12CCC(C/C1=N\Nc1nc3ccccc3[nH]c1=O)C2(C)C (stereo not drawn) | inactive | 31.3 µg/mL (≈ 101 µM) | 16 mm | 0 mm | 0 mm | 62.5 µg/mL (≈ 201 µM) | 5 mm | 15.6 µg/mL (≈ 50.3 µM) | 62.5 µg/mL (≈ 201 µM) | 125 µg/mL (≈ 403 µM) | 31.3 µg/mL (≈ 101 µM) | 13 mm | 10 mm | 11 mm | 16 mm | 18 mm | 15.6 µg/mL (≈ 50.3 µM) | 21 mm | 14 mm | 
12 | Cc1ccc2c(c1)/C(=N/Nc1nc3ccccc3[nH]c1=O)C(=O)N2 | 31.3 µg/mL (≈ 98 µM) | 62.5 µg/mL (≈ 196 µM) | 17 mm | 0 mm | 14 mm | 15.6 µg/mL (≈ 48.9 µM) | 0 mm | 31.3 µg/mL (≈ 98 µM) | 62.5 µg/mL (≈ 196 µM) | inactive | 15.6 µg/mL (≈ 48.9 µM) | 0 mm | 10 mm | 19 mm | 15 mm | 14 mm | 31.3 µg/mL (≈ 98 µM) | 30 mm | 13 mm | 
13 | NYSTATIN |  |  | inactive | inactive | inactive |  | inactive |  |  |  |  | inactive | inactive | inactive | inactive | inactive |  |  | inactive | 
